# This is a sample that favours compounds with a hit; in the whole collection about 2.3% have one here.
# PAFAH2 inh = inhibitors of human PAFAH2. Q99487. recombinant PAFAH2, FP-rhodamine activity probe, fluorescence polarization. inhibition, % at 3.39 µM. 340,000 compounds, 0.99% hits. AID 492956;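 active = inhibition above the mean over all tested compounds plus 3 SD, cut at about 30% in these data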;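 also: inhibitors block probe labeling of enzyme so polarization drops; 0% = enzyme with DMSO and 100% = wells lacking PAFAH2 protein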
# PAFAH1B2 inh = inhibitors of human PAFAH1B2; P68402; recombinant PAFAH1B2, FP-rhodamine activity probe, fluorescence polarization; inhibition, % at 3.39 µM; 340,000 compounds, 1.2% hits;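 active = inhibition above the mean of all tested compounds plus 3 SD, cut at about 24% in these data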;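 also: 0% = enzyme with DMSO and 100% = wells lacking PAFAH1B2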
# Target sequence (P68402 whole entry, looked up): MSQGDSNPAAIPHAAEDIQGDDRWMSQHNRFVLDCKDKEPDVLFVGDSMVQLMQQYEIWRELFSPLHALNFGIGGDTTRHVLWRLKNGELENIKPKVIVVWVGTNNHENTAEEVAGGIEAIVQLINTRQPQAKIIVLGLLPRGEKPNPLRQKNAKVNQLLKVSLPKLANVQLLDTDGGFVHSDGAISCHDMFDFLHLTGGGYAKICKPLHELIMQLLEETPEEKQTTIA
# TDP2 inh = TDP2 (human) inhibition, absorbance primary screen; recombinant TDP2, T5PNP hydrolysis, p-nitrophenol absorbance 415 nm; O95551; inhibition, % at 12.8 µM; 370,000 compounds, 0.34% hits;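 active = inhibition above the mean of all tested compounds plus 3 SD, set per campaign, cut at about 25% in these data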;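 also: 0% = DMSO with enzyme and 100% = buffer with substrate but no TDP2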
# Target sequence (O95551 whole entry, looked up): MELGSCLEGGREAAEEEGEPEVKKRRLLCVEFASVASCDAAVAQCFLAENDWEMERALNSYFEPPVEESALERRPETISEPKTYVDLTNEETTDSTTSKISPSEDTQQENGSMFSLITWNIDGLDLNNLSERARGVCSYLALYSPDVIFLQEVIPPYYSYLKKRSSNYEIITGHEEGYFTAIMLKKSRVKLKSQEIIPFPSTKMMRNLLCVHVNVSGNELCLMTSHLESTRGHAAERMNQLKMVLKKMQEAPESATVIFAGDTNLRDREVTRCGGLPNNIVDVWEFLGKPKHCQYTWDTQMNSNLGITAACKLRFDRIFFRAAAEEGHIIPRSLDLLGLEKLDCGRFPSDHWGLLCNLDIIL
#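 Assay system: Recombinant human TDP2 | Quantity: 120 nM TDP2 per well | Incubation: 2 h at 37 °C | Signal: Epi absorbance | Evaluation: Percent inhibition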
# PAFAH1B3 FP inh = PAFAH1B3 (human) inhibition; 340,000 compounds, 0.28% hits; Q15102; inhibition, % at 3.39 µM; recombinant PAFAH1B3, FP-rhodamine probe, fluorescence polarization;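 active = inhibition above the screen-wide average of all tested compounds plus 3 SD, cut at about 25% in these data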;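 also: 0% = enzyme with DMSO only and 100% = wells lacking PAFAH1B3 protein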
# Apaf1 inhib = inhibitors of human Apaf-1 apoptosome. O14727. reconstituted apoptosome caspase-3 activity, DEVD-Rh110 fluorescence. inhibition, % at 20 µM. 330,000 compounds, 0.71% hits. AID 489030; active = inhibition of at least 40% at 20 µM;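 also: plate controls were DMSO wells for no effect and DEVD-CHO caspase inhibitor wells for full effect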
#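 detection = Rh110 fluorescence intensity | test system = biochemical Apaf-1 apoptosome reconstitution | also added = cytochrome c and DEVD-Rh110 substrate | schedule = 30 min plus 50 min, RT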
# The depositor's hits bear a star; . = not tested or not shown.
SMILES,PAFAH2 inh,PAFAH1B2 inh,TDP2 inh,PAFAH1B3 FP inh,Apaf1 inhib
Cc1ccc(SCC(=O)OCC(=O)NCCc2ccccc2)cc1C,0,12,1,12,11
COc1ccccc1CNc1ccc2c(c1)OC[C@H](CC(C)C)NS2(=O)=O,.,.,-1,.,.
O=C1C(=O)N2C(=C1C(=O)N1CCCCCC1)c1ccccc1CC21CCCC1,3,57*,1,6,-3
O=C(c1cccnc1)N1CCN(Cc2cccc(F)c2)CC1,1,0,-1,0,6
COc1ccccc1CCC[C@@H](CCS(=O)(=O)C(C)C)CC1CCCCC1,.,.,12,.,.
O=C1C(O)=CC(=C(c2ccccc2)c2ccccc2)c2ccccc21,-2,7,26*,10,.
COc1cc2[nH]c(C(=O)NN)c(N)c2cc1OC,.,.,.,.,48*
Cc1c(C(=O)OCCOc2ccccc2)[nH]c2c1C(=O)CCC2,0,-1,-11,-6,1
COC(=O)CSc1nnc(SCc2ccc(Cl)cc2)s1,6,31*,5,3,7
COc1ccc2c(c1)CO[C@H]([C@H](O)CO)[C@H]2/C=C/c1ccccc1,.,.,4,.,.
C/C(=N\OC(=O)c1ccc(F)cc1)c1ccc(F)c(F)c1,37*,22,-13,-5,-23
Nc1nn2c(-c3ccccc3)cc(=O)[nH]c2c1N=Nc1ccc(O)cc1,29,14,3,16,41*
CCN1CCN(S(=O)(=O)c2ccc(Cl)c(C(=O)NC3CC3)c2)CC1,5,24*,4,9,-4
O=C(N1CCc2ccccc2C1)n1cc(C(O)(c2ccccc2)c2ccccc2)nn1,.,.,-6,.,.
O=C1/C(=C/c2cccnc2)SC(=S)N1NS(=O)(=O)c1ccccc1,0,5,-4,20,1
Cc1cc(C(=O)OCC(=O)Nc2ccc(S(=O)(=O)N3CCOCC3)cc2)c(C)o1,1,3,9,-2,-8
COc1ccc(CCN2C(=O)CSC2c2ccc(F)cc2)cc1 (stereo not drawn),-6,26*,-8,1,19
CN(CC(=O)Nc1ccc(F)cc1)C(=O)COC(=O)c1cc(Br)c(Br)s1,18,24*,-11,10,.
Cc1cc(C)cc(C(=O)OCCCN(C)C2CN(Cc3cn(Cc4ccccc4C(F)(F)F)nn3)S(=O)(=O)C2)c1 (stereo not drawn),.,.,-7,.,.
Cc1ccccc1N(C)C(=O)Cn1nnc(-c2ccccc2F)n1,.,.,-1,.,.
CC1=C(C#N)C(=O)N(C2CCS(=O)(=O)C2)C(=O)/C1=C\c1ccco1 (stereo not drawn),.,.,.,.,54*
c1cnc(SCC2CCCCC2)c(-c2nc3ccccc3[nH]2)c1,.,.,1,.,.
Nc1cc(C(=O)OCC(=O)c2ccc(CC(=O)N3CCOCC3)s2)ccc1Cl,2,0,-2,3,-2
Cc1ccc(S(=O)(=O)NCC2CN(S(=O)(=O)c3ccc(C)cc3)c3ccccc3C(=O)N2c2ccc(F)cc2)cc1 (stereo not drawn),.,.,-11,.,.
C=CCN(CC=C)C[C@@H]1CSCCS(=O)(=O)N1,.,.,-6,.,.
SMILES,PAFAH2 inh,PAFAH1B2 inh,TDP2 inh,PAFAH1B3 FP inh,Apaf1 inhib
COc1ccc(S(=O)(=O)Nc2ccc(O)c3ccccc23)cc1,9,2,42*,2,32
CC(=O)N1CCN(C(=O)c2ccc(CNC(=O)c3cccc(Br)c3)cc2)CC1,.,.,10,.,.
N#Cc1ccc(C(=O)Oc2coc(CSc3ncccn3)cc2=O)cc1,.,.,-5,.,.
O=C(COC(=O)C12CC3CC(CC(C3)C1)C2)NNC(=O)c1ccccc1,3,40*,-1,6,15
O=C(NCc1ccco1)O[C@@H]1CC[C@@]23CCCN2C(=O)CCC[C@H]3C1,.,.,-2,.,.
O=C(COC(=O)C1CCC1)NCc1ccc(Cl)cc1Cl,13,4,17,0,7
Cc1cccc(OCC(=O)Nc2ccc3c(c2)nc(CN2CCCCC2)n3C)c1,0,0,-15,6,2
COc1ccc(/C=C2\SC(=O)N(CCCC(=O)Nc3cc(Cl)ccc3C(=O)O)C2=O)cc1,3,38*,11,2,16
Cn1c(NC(=O)c2ccccc2)nc(Cc2ccccc2)c1Cc1ccccc1,.,.,-7,.,.
COc1cc(CN2CCCCCC2)cc(OC)c1,-8,2,8,5,-4
CCC(=O)OCCNc1cc(Sc2nc3ccccc3s2)c2nonc2c1[N+](=O)[O-],14,1,13,10,46*
O=C(COc1ccc(Br)cc1)Nc1nnc(C2CC2)s1,7,-10,3,-8,-16
O=C(O)CCCN1C(=O)/C(=C\c2ccc(-c3nc4ccccc4s3)o2)SC1=S,41*,13,0,25,-81
CCOC(=O)c1sc(N2C(=O)C(O)=C(C(=O)c3ccc(C)o3)C2c2cccc([N+](=O)[O-])c2)nc1C (stereo not drawn),47*,3,-9,11,.
Cc1c(C(C)(C)O)[nH]c2cc(C(F)(F)F)ccc12,2,7,-3,1,6
NC(=S)NN=C1CCCCCCCCCC1,7,28*,2,3,.
CC1CCC(C(C)C)C(OC(=O)CSc2nc(N)cc(=O)[nH]2)C1 (stereo not drawn),-6,23,-9,3,9
CN(N=Cc1ccccc1O)C(=O)c1ccccc1N,.,.,1,.,.
Cc1ccc(NC(=O)CCCCCN2C(=O)[C@@H]3Cc4ccccc4CN3C2=O)cc1,9,28*,-8,7,-4
N#Cc1c(NC(=O)C2CC=CCC2C(=O)O)sc2c1CCCCCC2 (stereo not drawn),6,45*,-2,4,6
Cc1csc(NC(=O)CSc2sc3c(O)cc(=O)[nH]c3c2C#N)n1,37*,16,8,22,6
O=c1[nH]c(NCCO)nc2c1C1(CCCC1)Cc1ccccc1-2,-9,34*,5,10,22
CC(=O)Nc1ccc(C=NNc2ccc([N+](=O)[O-])cc2S(=O)(=O)Nc2ccccc2C(=O)O)cc1,1,3,-20,2,8
Cc1ccccc1CN1CCCCC(NC(=O)c2ccc(-c3ccccc3)cc2)C1=O (stereo not drawn),.,.,0,.,.
CCOC(=O)C1=C(CN2CCOCC2)NC(=O)NC1c1cc(C)ccc1C (stereo not drawn),-3,-1,6,-4,-16
C=CCN1[C@@H](C)COc2cccc(N3CCSCC3)c2S1(=O)=O,.,.,-10,.,.
CC1CCCCC1NC(=O)COC(=O)c1ccc(N(C)C)cc1 (stereo not drawn),93*,5,-6,4,5
CC(C)N(Cc1ccccc1)C(=O)CN1C(=O)NC(Cc2ccccc2)(c2ccccc2)C1=O (stereo not drawn),-8,26*,3,7,27
COc1ccc2c(c1)CCCN2C(=O)C1CCCN(S(=O)(=O)c2ccc(Cl)s2)C1 (stereo not drawn),.,.,9,.,.

# Compound activity deposited in PubChem BioAssay by several laboratories.
